# Bioassay records: PubChem BioAssay, several laboratories
# An excerpt weighted towards active compounds, which were near 2.6% of everything screened.
# VLA-4 inh: inhibition in a human VLA-4 binding assay. P13612. VLA-4 expressing cells, ligand binding flow cytometry. inhibition, % (about 7 µM as worked out from the volumes in the protocol). 330,000 tested, 0.2% active. AID 2557; in the data active means inhibition above about 50%
# Target sequence (P13612 whole entry, looked up): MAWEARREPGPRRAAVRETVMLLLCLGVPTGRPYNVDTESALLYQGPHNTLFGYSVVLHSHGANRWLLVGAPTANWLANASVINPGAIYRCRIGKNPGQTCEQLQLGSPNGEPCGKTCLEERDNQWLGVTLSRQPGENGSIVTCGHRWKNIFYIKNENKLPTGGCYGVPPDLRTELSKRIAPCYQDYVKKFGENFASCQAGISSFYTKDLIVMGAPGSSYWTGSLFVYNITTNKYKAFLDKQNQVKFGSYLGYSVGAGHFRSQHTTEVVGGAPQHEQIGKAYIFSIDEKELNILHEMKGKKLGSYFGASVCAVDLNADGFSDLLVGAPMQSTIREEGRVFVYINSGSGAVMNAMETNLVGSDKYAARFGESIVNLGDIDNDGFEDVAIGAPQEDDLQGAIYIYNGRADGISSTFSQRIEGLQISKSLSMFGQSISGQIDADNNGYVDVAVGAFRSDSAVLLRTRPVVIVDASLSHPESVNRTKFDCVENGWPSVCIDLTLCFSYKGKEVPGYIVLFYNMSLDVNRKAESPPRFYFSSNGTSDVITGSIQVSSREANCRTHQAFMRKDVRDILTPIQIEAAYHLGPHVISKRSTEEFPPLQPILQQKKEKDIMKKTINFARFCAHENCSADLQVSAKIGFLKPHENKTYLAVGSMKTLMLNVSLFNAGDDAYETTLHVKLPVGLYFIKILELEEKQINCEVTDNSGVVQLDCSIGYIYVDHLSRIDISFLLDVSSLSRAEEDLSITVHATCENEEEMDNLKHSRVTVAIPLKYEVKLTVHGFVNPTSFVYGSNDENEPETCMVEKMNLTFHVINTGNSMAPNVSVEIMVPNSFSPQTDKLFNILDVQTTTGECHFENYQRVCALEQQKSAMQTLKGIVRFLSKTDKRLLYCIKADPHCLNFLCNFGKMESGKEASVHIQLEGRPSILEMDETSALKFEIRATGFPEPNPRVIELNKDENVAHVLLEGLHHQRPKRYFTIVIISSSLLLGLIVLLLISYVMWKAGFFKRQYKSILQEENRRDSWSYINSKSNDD
# Platelet DG rel: modulates dense granule release in human platelets | AID 1663 | human platelet-rich plasma, SFLLRN dense granule ATP release, luminescence | inhibition, %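 (compounds screened at 7.5 µM in platelet-rich plasma)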 | 300,000 tested, 0.22% active;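 active means mean replicate score, as percent of positive control, at or above 50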
# TAAR1 antagonist: antagonists of human TAAR1 | Q96RJ0 | CHO RD-HGA16 TAAR1, Fluo-8 calcium fluorescence, antagonist | inhibition, % at 3 µM | 360,000 tested, 1.5% active | AID 624466;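 active means inhibition above a per-plate cutoff, the mean inhibition of test compounds on that plate plus 3 SD, cut at about 49% in these data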;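 further: 0% = DMSO plus EC80 beta-PEA response and 100% = DMSO alone without agonist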
#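 Test system: hTAAR1-expressing CHO RD-HGA16 cells, Gα16-coupled; Probe or stimulus: EC80 β-phenethylamine stimulus; Compound dosing: single nominal final test compound concentration of 3 µM; Timing: 140 s kinetic read after compound, 140 s after agonist; Signal: Fluo-8 calcium-sensitive fluorescence; Measure: % inhibition of agonist calcium response; Controls: DMSO and EC80 PEA controls.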
# TAAR1 agonist: human TAAR1 agonism; Q96RJ0; CHO RD-HGA16 TAAR1, Fluo-8 calcium fluorescence; vehicle wells 0%, saturating PEA agonist 100%; activation, % at 3 µM; 360,000 tested, 0.99% active; AID 624467;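 active means activation above the mean activation of all test compounds in the run plus 3 SD, cut at about 38% in these data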
#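 System: CHO-derived RD-HGA16 cells with stable Gα16 and human TAAR1. Times: 17-24 h plating, Fluo-8 75 min 37 °C, 30 min RT. Measured by: calcium-sensitive Fluo-8 signal, excitation 470-495, emission 515-575 nm. Read-out basis: % activation relative to PEA EC100 response. Control set: DMSO and PEA EC100. Repeats: no replicates (n 1).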
# Rce1 inhib: inhibitors of yeast Ras-converting enzyme. Q03530. yeast membranes, quenched prenylated peptide cleavage fluorescence. calls only. 290,000 tested, 0.27% active. AID 2563;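 active means fall in fluorescence gain of 50% or more versus controls, with final raw signal at or below 3038400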;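 further: plate controls were neutral control wells for no effect and wells lacking membranes for full effect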
# nonsel antag count: nonselective antagonism, TAAR1 counter-screen | 2,400 tested, 77% active | shares compounds with TAAR1 antagonist | counterscreen cell line, calcium fluorescence, antagonist mode | inhibition, % at 3 µM | AID 651780; in the data active means inhibition above about 22%;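 further: CHO-Ga16 host cells stimulated with ATP at an EC80 level; 0% = agonist EC80 plus vehicle and 100% = vehicle without agonist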
# TAAR1 antag conf: human TAAR1 antagonism, confirmed; shares compounds with TAAR1 antagonist; TAAR1-expressing cells, fluorescence antagonist read-out; inhibition, % at 3 µM; 2,400 tested, 40% active; AID 651785; in the data active means inhibition above about 49%;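 further: CHO-Ga16 host cells challenged with agonist PEA near its EC80; 0% = agonist at EC80 plus vehicle and 100% = vehicle with no agonist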
# Ga16 ag counter: counter-screen for TAAR1 antagonists: nonselective Ga16 agonists; shares compounds with TAAR1 antagonist; Ga16-expressing cells, calcium fluorescence, agonist counterscreen; activation, % at 3 µM; 2,400 tested, 18% active; in the data active means activation above about 12%;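 further: 0% = vehicle wells and 100% = saturating stimulus response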
# TAAR1 ag counter: TAAR1 agonism, antagonist counter-screen; shares compounds with TAAR1 antagonist; hTAAR1 cell line, fluorescence activation, agonist mode; activation, % at 3 µM; 2,400 tested, 2% active; in the data active means activation above about 37%;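 further: CHO cells stably expressing TAAR1 with calcium dye readout; 0% = DMSO vehicle and 100% = full agonist response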
# * marks the source's active call; other numbers are inactive results; i = inactive; · = no result given.
SMILES,VLA-4 inh,Platelet DG rel,TAAR1 antagonist,TAAR1 agonist,Rce1 inhib,nonsel antag count,TAAR1 antag conf,Ga16 ag counter,TAAR1 ag counter
Cc1ccc(Cn2c(C(C)Nc3nc(-c4ccc(F)cc4)cs3)nc3cc(C(F)(F)F)ccc32)cc1 (stereo not drawn),15,-1,-17,1,i,·,·,·,·
Cc1c(C(=O)Nc2ccccc2)cnn1-c1ccccc1,2,5,25,2,i,·,·,·,·
Cc1ccc2c(c1)C(=O)C(=O)N2Cc1ccc(Br)cc1,-9,·,82*,18,·,19,43,8,0
O=C(CNC(=O)N1CC(=O)Nc2ccccc21)NCc1cccc(Cl)c1,8,20,-22,16,i,·,·,·,·
CCc1cc2c(nc1CC)CCCN2S(=O)(=O)c1ccccc1,·,·,-18,1,·,·,·,·,·
CCN(CC)S(=O)(=O)c1ccc(NC(=O)c2cc(-c3cccs3)nc3ccccc23)cc1,19,3,60*,17,i,29*,41,8,6
O=C(N=Nc1c(O)[nH]c2ccccc12)c1cccc(S(=O)(=O)Nc2ccccc2Cl)c1,32,-3,56*,10,i,24*,42,5,0
Cc1ccc2nc(NC(=O)C3CCN(S(=O)(=O)c4cccc5nsnc45)CC3)sc2c1,-14,-13,65*,16,i,33*,45,10,7
COc1ccc(OC)c(CN2CCCC(C(=O)N3CCCCC3)C2)c1 (stereo not drawn),8,13,106*,-3,i,12,1,1,7
CCN(CC)CC(=O)Nc1c2c(nc3ccccc13)N(C)CC2,8,3,0,1,i,·,·,·,·
CCCn1c(SCC(=O)c2c(C)[nH]c(C)c2C(=O)OCC)nc2ccccc21,44,25,49*,12,i,18,34,10,15
COc1cccc(NC(=O)CN(C)C(=O)c2cc(C)oc2C)c1,12,·,0,2,·,·,·,·,·
Cc1ccc(C(C2=C(O)CC(C)(C)CC2=O)C2C(=O)CC(C)(C)CC2=O)s1 (stereo not drawn),7,8,-11,35,i,·,·,·,·
COCCN(Cc1ccccc1)C(=O)c1cc(-c2ccc(OC)c(OC)c2)nc2ccccc12,7,10,62*,4,i,26*,45,6,9
Nc1ccn([C@@H]2O[C@H](CNCC3=CCOc4ccc(O)cc43)[C@@H](O)[C@H]2O)c(=O)n1,·,·,-11,1,·,·,·,·,·
CCOC(=O)C1CCCN(C2=C(NS(=O)(=O)c3ccc(Br)cc3)C(=O)c3ccccc3C2=O)C1 (stereo not drawn),-21,-3,62*,21,i,26*,38,0,12
O=C(Nc1ccc(C(=O)N2CCCCC2)cc1)c1ccccc1Br,9,-10,1,2,i,·,·,·,·
CCc1[nH]nc2c1C1(CCN(C(=O)OCc3ccccc3)CC1)C(C#N)=C(N)O2,-7,4,63*,33,i,34*,57*,16*,30
COc1ccc(NC(=O)CC2C(=O)N(C)C(=S)N2CCc2ccc(F)cc2)cc1 (stereo not drawn),3,14,58*,19,i,31*,50*,14*,11
O=C(Nc1ccc2c(c1)CCCN2C(=O)c1cccs1)c1cccc(F)c1,13,11,69*,6,i,29*,45,7,3
Cc1ccc(C)c(C(=O)C(C)OC(=O)CN2C(=O)NC3(CC(C)CC(C)(C)C3)C2=O)c1 (stereo not drawn),-12,-1,-24,-1,·,·,·,·,·
Cc1sc2ncnc(N3CCC(C(=O)NNC(=O)COc4ccc(Br)cc4)CC3)c2c1C,24,4,76*,20,i,42*,53*,12*,21
CCN(C(=O)CSc1nc2cc(S(=O)(=O)N(CC)CC)ccc2n1CC)C1CCS(=O)(=O)C1 (stereo not drawn),1,7,-5,-1,i,·,·,·,·
O=C(c1cccs1)c1coc2ccc(O)c(CN3CCOCC3)c12,2,1,106*,-4,i,2,5,2,3
COC(=O)c1cc(NC(=O)c2cc(C(C)(C)C)nn2Cc2ccc(F)cc2)ccc1N1CCOCC1,13,-8,63*,3,i,31*,46,4,0
SMILES,VLA-4 inh,Platelet DG rel,TAAR1 antagonist,TAAR1 agonist,Rce1 inhib,nonsel antag count,TAAR1 antag conf,Ga16 ag counter,TAAR1 ag counter
Cc1csc(SCCn2c(N3CCN(c4ccccc4)CC3)nc3c2c(=O)[nH]c(=O)n3C)n1,-3,6,54*,16,i,19,39,8,9
COc1ccccc1C(CC(=O)c1ccccc1)CC(=O)c1ccccc1,13,1,38,3,i,·,·,·,·
COc1ccc(NC(=O)c2oc3ccc(S(=O)(=O)N4CCC5(CC4)OCCO5)cc3c2C)cc1,-2,1,56*,22,i,40*,56*,14*,15
Cc1nc2ccccc2c(=O)n1/N=C/c1ccc(C(C)C)cc1,11,-4,61*,4,i,31*,43,2,-3
CC(C)(C)[C@@H]1COC(=O)[C@H](Cc2ccc(F)cc2)C/C=C\C[C@H](CC(=O)N(CCO)Cc2ccccc2)C(=O)N1,15,·,50*,33,·,19,40,9,12
CCC1Sc2ccc(S(=O)(=O)CCC(=O)NC3CCCCCC3)cc2NC1=O (stereo not drawn),-3,-54,21,3,i,·,·,·,·
COc1ccc(C2/C(=C(/O)c3ccccc3)C(=O)C(=O)N2C)cc1OC (stereo not drawn),2,20,-18,0,i,·,·,·,·
COC(=O)c1ccccc1NC(=O)CSc1nnnn1-c1ccc(C)cc1C,-2,8,50*,14,i,30*,32,4,3
COc1ccc(CCn2c(C)cc3c(c2=O)C(c2ccc4c(c2)OCO4)C(C#N)=C(N)O3)cc1OC (stereo not drawn),-13,-2,53*,2,i,29*,37,4,4
CCN(CC)C(=O)[C@H]1C[C@@H]2[C@H](C[C@@H](c3ccccc3)[C@H]1C)N(c1ccc(F)cc1)C(=O)N2CCCOc1ccccc1,·,·,69*,4,·,30*,58*,5,5
O=C(NCc1cccs1)C1CCN(S(=O)(=O)c2ccc(Br)s2)CC1,0,2,-6,13,i,·,·,·,·
CC(=O)Oc1cccc(-c2nc3ccccc3c(=O)o2)c1,0,2,0,1,i,·,·,·,·
CCN(Cc1ccccc1)c1ccc(/C=N/NC(=S)NC(C)C)cc1,7,5,50*,2,i,3,11,3,9
CCOc1ccc(NC(=O)Cn2c(=O)oc3ccccc32)cc1,0,-9,4,4,i,·,·,·,·
CCCNC(=O)C(NS(=O)(=O)c1cccc2nsnc12)c1ccccc1 (stereo not drawn),-5,1,-26,2,i,·,·,·,·
